Reference: ChEMBL document CHEMBL1955815, “The synthesis of ethacrynic acid thiazole derivatives as glutathione S-transferase pi inhibitors” (2012)

Tested on: HL-60
Test: Growth inhibition of human HL60 cells after 72 hrs by trypan blue staining
Assay type: functional
Conditions: HL-60, 72 h
Procedure, shortened: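 HL-60 cells kept in RPMI-1640 with 10% heat-inactivated FBS, penicillin/streptomycin and L-glutamine at 37 °C, 5% CO2. Seeded at 4×10^4/mL in 24-well plates and exposed to a range of concentrations for 72 h. Trypan blue-positive and -negative cells were both counted. Inhibition = (1−Nt/Nc)×100%, and GI50 is the concentration giving half-maximal growth inhibition versus untreated cells.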

Row | Structure (SMILES) | GI50 [µM]
1 | C=C(CC)C(=O)c1ccc(OCC(=O)O)c(Cl)c1Cl [ETHACRYNIC ACID] | 44.2
2 | C=C(C)C(=O)c1ccc(OCc2nc(-c3ccccc3)cs2)cc1Cl | 6.4
3 | C=C(C)C(=O)c1ccc(OCc2nc(-c3ccc([N+](=O)[O-])cc3)cs2)c(C)c1C | 5.1
4 | C=C(C)C(=O)c1ccc(OCc2nc(-c3ccc4ccccc4c3)cs2)cc1Cl | 2.9
5 | C=C(C)C(=O)c1ccc(OCc2nc(-c3ccccc3)cs2)cc1C | 4.7
6 | C=C(C)C(=O)c1ccc(OCc2nc(-c3ccccc3)cs2)c(C)c1C | 3.4
7 | C=C(C)C(=O)c1ccc(OCc2nc(-c3ccc4ccccc4c3)cs2)c(C)c1C | 2.3
8 | C=C(C)C(=O)c1ccc(OCc2nc(-c3ccc([N+](=O)[O-])cc3)cs2)cc1Cl | 5.9

The remaining lines, values ahead:

Row | GI50 [µM] | Structure (SMILES)
9 | 2 | C=C(CC)C(=O)c1ccc(OCc2nc(-c3ccc4ccccc4c3)cs2)c(C)c1C
10 | 3.6 | C=C(CC)C(=O)c1ccc(OCc2nc(-c3ccc([N+](=O)[O-])cc3)cs2)c(C)c1C
11 | 3.6 | C=C(CC)C(=O)c1ccc(OCc2nc(-c3ccc4ccccc4c3)cs2)c(Cl)c1Cl
12 | 3.1 | C=C(C)C(=O)c1ccc(OCc2nc(-c3ccc(C(F)(F)F)cc3)cs2)c(C)c1C
13 | 1 | C=C(CC)C(=O)c1ccc(OCc2nc(-c3ccc([N+](=O)[O-])cc3)cs2)c(Cl)c1Cl
14 | 1.6 | C=C(CC)C(=O)c1ccc(OCc2nc(-c3ccc(C(F)(F)F)cc3)cs2)c(Cl)c1Cl
15 | 0.8 | C=C(CC)C(=O)c1ccc(OCc2nc(-c3ccc([N+](=O)[O-])cc3)cs2)cc1Cl
16 | 2 | C=C(CC)C(=O)c1ccc(OCc2nc(-c3ccc(C(F)(F)F)cc3)cs2)cc1Cl
17 | 1.4 | C=C(C)C(=O)c1ccc(OCc2nc(-c3ccc(C(F)(F)F)cc3)cs2)cc1Cl
18 | 1.5 | C=C(CC)C(=O)c1ccc(OCc2nc(-c3ccc(C(F)(F)F)cc3)cs2)c(C)c1C
19 | 0.9 | C=C(CC)C(=O)c1ccc(OCc2nc(-c3ccc4ccccc4c3)cs2)cc1Cl
